From ChEMBL document CHEMBL3352738, “A new phenylpropanoid and an alkylglycoside from Piper retrofractum leaves with their antioxidant and α-glucosidase inhibitory activity” (Bioorg Med Chem Lett, 2014) come the findings set out here.

Series [1] can be described thus: Antioxidant activity assessed as trolox equivalent of AAPH radical scavenging activity at 1 uM after 2 mins by ORAC-RCoo assay. In kind it is physicochemical. Put shortly:
(§1)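 Peroxyl radical scavenging was measured by the oxygen radical absorbance capacity (ORAC) assay, with Trolox as the positive control. Values are reported as Trolox equivalents (TE).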

Series [2] is described as follows: Antioxidant activity assessed as trolox equivalent of AAPH radical scavenging activity at 10 uM after 2 mins by ORAC-RCoo assay. The class given is physicochemical. Put shortly: as §1
Series [3] can be described thus: Antioxidant activity assessed as […] reduction power at 1 uM after 1 hr by cupric ion reducing antioxidant capacity assay. The class given is physicochemical.
Series [4] can be described thus: Antioxidant activity assessed as […] reduction power at 10 uM after 1 hr by cupric ion reducing antioxidant capacity assay. In kind it is physicochemical.
A short description of series [5]: Metal chelating activity of the compound assessed as Cu2+ chelating activity at 10 uM by fluorescence assay relative to control. The class given is physicochemical.
Series [6] can be described thus: Inhibition of alpha-glucosidase (unknown origin) using 3 mM p-NPG solution at 50 uM relative to control. The following applies: Rattus norvegicus.

The term inhibition denotes the change of the read-out against control, counted positive when it falls. Lower therefore signals little suppression. In the case of `CCCCC[C@H](C)O[C@@H]1O[C@H](CO[C@@H]2OC[C@@H](O)[C@H](O)[C@H]2O)[C@@H](O)[C@H](O)[C@H]1O`, the Activity in series [1] turned out to be 0.48 µM; in series [2], 2.26 µM; in series [3], 0.17 µM; in series [4], 0.59 µM; in series [5] it was 20.58%. For the same compound, the inhibition in series [6] stood at 8.54%.

As for `OC[C@@]1(O)CO[C@@H](OC[C@H]2O[C@@H](OCc3ccccc3)[C@H](O)[C@@H](O)[C@@H]2O)[C@@H]1O`, the Activity in series [1] was 0.15 µM; in series [2] it was 1.61 µM; in series [3] it was 0.46 µM; in series [4], 0.84 µM; in series [5], 19.3%. In series [6], the inhibition is 7.93%.

As for `CC(C)O[C@@H]1O[C@H](CO)[C@@H](O)[C@H](O)[C@H]1O`, the Activity in series [1] stood at 0.22 µM; in series [2] it was 1.79 µM; in series [3], 0.29 µM; in series [4], 0.54 µM; in series [5], 20.97%. Also, the inhibition in series [6] amounted to 7.31%.

In the case of `CC(C)O[C@@H]1O[C@H](CO[C@@H]2OC[C@@H](O)[C@H](O)[C@H]2O)[C@@H](O)[C@H](O)[C@H]1O`, the Activity worked out at 0.31 µM in series [1]; 2.13 µM in series [2]; 0.27 µM in series [3]; 0.63 µM in series [4]; 21.67% in series [5]. In series [6], this compound came in with an inhibition of 7.49%.

`CCCCO[C@@H]1O[C@H](CO)[C@@H](O)[C@H](O)[C@H]1O`: the Activity was 0.62 µM in series [1]; 3.64 µM in series [2]; 0.18 µM in series [3]; 1.68 µM in series [4]; 18.04% in series [5].

For `COc1cc(C[C@@H](O)CO)ccc1O[C@@H]1O[C@H](CO)[C@@H](O)[C@H](O)[C@H]1O`, the Activity in series [1] was 0.55 µM; in series [2], 2.88 µM; in series [3], 0.29 µM; in series [4] it was 0.96 µM; in series [5] it was 24.21%. This compound returned an inhibition in series [6] of 11.7%.

For the compound `COc1cc(O[C@@H]2O[C@H](CO)[C@@H](O)[C@H](O)[C@H]2O)ccc1O` [TACHIOSIDE], the Activity in series [1] is 0.21 µM; in series [2], 1.65 µM; in series [3], 0.21 µM; in series [4], 0.63 µM; in series [5], 21.42%. Moreover, in series [6], the inhibition is 4.6%.

For `C=CCc1ccc(O)c(O)c1` [HYDROXYCHAVICOL], the Activity in series [1] amounted to 2.55 µM; in series [2], 16.26 µM; in series [3], 1.55 µM; in series [4] it was 22.77 µM; in series [5], 20.48%. The same compound gave an inhibition in series [6] of 9.08%.

Regarding `CC1=CC(=O)CC(C)(C)[C@@]1(O)CC[C@@H](C)O[C@@H]1O[C@H](CO)[C@@H](O)[C@H](O)[C@H]1O`, the Activity turned out to be 0.12 µM in series [1]; 0.92 µM in series [2]; 0.21 µM in series [3]; 0.34 µM in series [4]; 20.5% in series [5]. This compound also came in with an inhibition in series [6] of 6.9%.

With `OC[C@H]1O[C@@H](OCc2ccccc2)[C@H](O)[C@@H](O)[C@@H]1O`, the Activity was 0.18 µM in series [1]; 1.83 µM in series [2]; 0.41 µM in series [3]; 0.69 µM in series [4]; 22.39% in series [5]. Also, in series [6], the inhibition was found to be 12%.

Take `C=CCc1ccc(O[C@@H]2O[C@H](CO)[C@@H](O)[C@H](O)[C@H]2O)c(O[C@@H]2O[C@H](CO)[C@@H](O)[C@H](O)[C@H]2O)c1`: the Activity in series [1] amounted to 0.17 µM; in series [2] it was 1.71 µM; in series [3], 0.32 µM; in series [4], 0.65 µM; in series [5], 21.8%. In series [6], the inhibition was 7.02%.

Consider `COc1cc(C[C@@H](O)CO)ccc1O`, for which the Activity in series [1] came to 3.59 µM; in series [2] it was 28.2 µM; in series [3] it was 9.01 µM; in series [4] it was 43.82 µM; in series [5], 25%.

Turning to `CCCCC[C@H](C)O[C@@H]1O[C@H](CO[C@@H]2OC[C@](O)(CO)[C@H]2O)[C@@H](O)[C@H](O)[C@H]1O`, the Activity in series [1] stood at 1.04 µM; in series [2], 3.07 µM; in series [3], 0.34 µM; in series [4] it was 1.13 µM; in series [5] it was 19.63%. This compound came in with an inhibition in series [6] of 8.62%.
